From article PMC3611965 (Nuclear medicine and biology, 2012)
“And” between values parts separate entries of the source, which are not always exact repeats. Equal values may be shown once.

How the values were obtained:
FAAH [1] = target: T1, FAAH (Rattus norvegicus, UniProt P97612); conditions: cited from earlier work
T1 sequence (P97612 1-579): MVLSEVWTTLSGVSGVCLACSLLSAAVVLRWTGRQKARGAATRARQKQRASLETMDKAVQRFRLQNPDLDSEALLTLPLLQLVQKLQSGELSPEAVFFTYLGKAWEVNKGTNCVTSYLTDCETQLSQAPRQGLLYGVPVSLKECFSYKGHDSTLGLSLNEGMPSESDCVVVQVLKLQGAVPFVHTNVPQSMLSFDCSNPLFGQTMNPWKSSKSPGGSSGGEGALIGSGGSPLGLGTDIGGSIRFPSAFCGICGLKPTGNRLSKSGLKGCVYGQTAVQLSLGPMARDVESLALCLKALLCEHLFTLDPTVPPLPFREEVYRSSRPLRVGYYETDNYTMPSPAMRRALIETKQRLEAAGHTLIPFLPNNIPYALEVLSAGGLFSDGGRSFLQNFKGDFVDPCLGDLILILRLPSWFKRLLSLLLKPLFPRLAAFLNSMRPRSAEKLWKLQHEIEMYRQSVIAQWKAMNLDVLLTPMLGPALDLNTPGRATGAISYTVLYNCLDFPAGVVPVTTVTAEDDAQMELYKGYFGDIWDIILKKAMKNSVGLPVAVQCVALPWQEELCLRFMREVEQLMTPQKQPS

[2] = rats; ref [20],[21]; cited from earlier work
[3] = test system: FAAH relative to other serine hydrolases; conditions: competitive ABPP; ref [20],[21]; cited from earlier work
FAAH [4] = target: T1, FAAH; assay: dynamic PET imaging in rats, baseline and blocked; format: in vivo
Summary of the method: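 Male Sprague–Dawley rats (345±28 g) with jugular vein cannulas, held under ~2% isoflurane/O2 with respiration kept at 45–65 breaths/min and heat-lamp warming. The 18F-labelled test compound was given IV via tail vein (1.5462±0.4130 mCi) and brain scanned dynamically for 90 min in 16 frames. Blocked rats received an FAAH inhibitor 1 mg/kg p.o. 1 h before. Blood and plasma were sampled at 1–90 min. Images were atlas-registered for TACs and SUV.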

FAAH [5] = target: T1, FAAH; assay: brain biodistribution of [18F]PF-9811 in rats, baseline and blocked; format: in vivo; conditions: for SUV±standard deviation, Bone: N=2; for SUV±standard deviation, Blood / SUV±standard deviation, Brain stem / SUV±standard deviation, Cerebellum / SUV±standard deviation, Cortex / SUV±standard deviation, Hippocampus / SUV±standard deviation, Hypothalamus / SUV±standard deviation, Liver / SUV±standard deviation, Rest of brain / SUV±standard deviation, Striatum / SUV±standard deviation, Thalamus: N=4
log P7.4 measurement = format: physicochemical; conditions: n-octanol/DPBS pH 7.4; measured in quadruplicate
Summary of the method: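 18F-labelled test compound (15–30 μCi) was partitioned between presaturated n-octanol and DPBS (0.1 M, pH 7.4) by vortexing 60 s and centrifuging at 4000 rpm for 2 min. The octanol phase was washed with fresh DPBS three times, then re-partitioned against fresh DPBS in four successive sets. Triplicate aliquots of each phase were gamma-counted. LogP7.4 = log[(octanol counts×20)/DPBS counts].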

[6] = 10 min, blocked: 4 1 mg/kg oral 1 h prior
[7] = 10 min post injection, baseline
[8] = 60 min, blocked: 4 1 mg/kg oral 1 h prior
[9] = 60 min post injection, baseline
[10] = 90 min, blocked: 4 1 mg/kg oral 1 h prior
[11] = 90 min, pretreatment with 4 1 mg/kg p.o.
[12] = 90 min post injection, baseline
[13] = biodistribution 90 min, baseline vs blocking

O=C(Nc1cccnn1)N1CCC(=Cc2cccc(Oc3ccc(C(F)(F)F)cn3)c2)CC1 [compound 4]
FAAH inhibition at blocking dose (FAAH [1]; p.o. 1.0 mg/kg, ref [20]): fully inhibit | duration of sustained inhibition of brain FAAH activity, maximal elevations of brain AEA and efficacy in rat models of acute inflammatory pain (FAAH [1]; single oral administration 1 mg/kg, ref [15],[20]): at least 24 h | oral bioavailability [2]: 88% | selectivity for FAAH relative to other serine hydrolases [3]: exquisite selectivity

O=C(Nc1cccnn1)N1CCC(=Cc2cccc(Oc3ccc(OCC[18F])cn3)c2)CC1 [[^18F]PF-9811]
decreased uptake in blocking experiments, hippocampus (FAAH [4]; PET, end of 90 min, 4 1 mg/kg p.o. 1 h prior): ~40% | PET uptake (SUV), hippocampus and cortex (FAAH [4]; baseline, 90 min): ~0.8 SUV | SUV±standard deviation, Bone (FAAH [5]; [6]): 0.332±0.010 SUV | SUV±standard deviation, Blood (FAAH [5]; [6]): 1.031±0.069 SUV | SUV±standard deviation, Brain stem (FAAH [5]; [6]): 0.313±0.011 SUV | SUV±standard deviation, Cerebellum (FAAH [5]; [6]): 0.291±0.008 SUV | SUV±standard deviation, Cortex (FAAH [5]; [6]): 0.265±0.014 SUV | SUV±standard deviation, Hippocampus (FAAH [5]; [6]): 0.282±0.014 SUV | SUV±standard deviation, Hypothalamus (FAAH [5]; [6]): 0.351±0.024 SUV | SUV±standard deviation, Liver (FAAH [5]; [6]): 7.725±0.701 SUV | SUV±standard deviation, Rest of brain (FAAH [5]; [6]): 0.294±0.018 SUV | SUV±standard deviation, Striatum (FAAH [5]; [6]): 0.309±0.028 SUV | SUV±standard deviation, Thalamus (FAAH [5]; [6]): 0.304±0.020 SUV | SUV±standard deviation, Bone (FAAH [5]; [7]): 0.180±0.001 SUV | SUV±standard deviation, Blood (FAAH [5]; [7]): 0.224±0.070 SUV | SUV±standard deviation, Brain stem (FAAH [5]; [7]): 0.319±0.029 SUV | SUV±standard deviation, Cerebellum (FAAH [5]; [7]): 0.666±0.017 SUV | SUV±standard deviation, Cortex (FAAH [5]; [7]): 0.596±0.030 SUV | SUV±standard deviation, Hippocampus (FAAH [5]; [7]): 0.579±0.018 SUV | SUV±standard deviation, Hypothalamus (FAAH [5]; [7]): 0.410±0.027 SUV | SUV±standard deviation, Liver (FAAH [5]; [7]): 14.179±3.336 SUV | SUV±standard deviation, Rest of brain (FAAH [5]; [7]): 0.471±0.038 SUV | SUV±standard deviation, Striatum (FAAH [5]; [7]): 0.427±0.021 SUV | SUV±standard deviation, Thalamus (FAAH [5]; [7]): 0.382±0.051 SUV | SUV±standard deviation, Bone (FAAH [5]; [8]): 0.391±0.088 SUV | SUV±standard deviation, Blood (FAAH [5]; [8]): 0.747±0.191 SUV | SUV±standard deviation, Brain stem (FAAH [5]; [8]): 0.264± 0.076 SUV | SUV±standard deviation, Cerebellum (FAAH [5]; [8]): 0.248± 0.076 SUV | SUV±standard deviation, Cortex (FAAH [5]; [8]): 0.219±0.068 SUV | SUV±standard deviation, Hippocampus (FAAH [5]; [8]): 0.233±0.076 SUV | SUV±standard deviation, Hypothalamus (FAAH [5]; [8]): 0.260± 0.088 SUV | SUV±standard deviation, Liver (FAAH [5]; [8]): 4.488±1.343 SUV | SUV±standard deviation, Rest of brain (FAAH [5]; [8]): 0.239±0.071 SUV | SUV±standard deviation, Striatum (FAAH [5]; [8]): 0.255±0.082 SUV | SUV±standard deviation, Thalamus (FAAH [5]; [8]): 0.251±0.074 SUV | SUV±standard deviation, Bone (FAAH [5]; [9]): 0.133±0.058 SUV | SUV±standard deviation, Blood (FAAH [5]; [9]): 0.063±0.012 SUV | SUV±standard deviation, Brain stem (FAAH [5]; [9]): 0.331±0.041 SUV | SUV±standard deviation, Cerebellum (FAAH [5]; [9]): 0.751±0.094 SUV | SUV±standard deviation, Cortex (FAAH [5]; [9]): 0.674±0.109 SUV | SUV±standard deviation, Hippocampus (FAAH [5]; [9]): 0.673±0.118 SUV | SUV±standard deviation, Hypothalamus (FAAH [5]; [9]): 0.426± 0.045 SUV | SUV±standard deviation, Liver (FAAH [5]; [9]): 17.346±4.789 SUV | SUV±standard deviation, Rest of brain (FAAH [5]; [9]): 0.555±0.081 SUV | SUV±standard deviation, Striatum (FAAH [5]; [9]): 0.441±0.073 SUV | SUV±standard deviation, Thalamus (FAAH [5]; [9]): 0.374±0.045 SUV | SUV±standard deviation, Bone (FAAH [5]; [10]): 0.472±0.133 SUV | SUV±standard deviation, Blood (FAAH [5]; [10]): 0.703±0.117 SUV | SUV±standard deviation, Brain stem (FAAH [5]; [10]): 0.246± 0.050 SUV | SUV±standard deviation, Cerebellum (FAAH [5]; [10]): 0.249± 0.065 SUV | SUV±standard deviation, Cortex (FAAH [5]; [10]): 0.216±0.055 SUV | SUV±standard deviation, Hippocampus (FAAH [5]; [10]): 0.234±0.061 SUV | SUV±standard deviation, Hypothalamus (FAAH [5]; [10]): 0.257±0.079 SUV | SUV±standard deviation, Liver (FAAH [5]; [10]): 4.165±0.664 SUV | SUV±standard deviation, Rest of brain (FAAH [5]; [10]): 0.231±0.055 SUV | SUV±standard deviation, Striatum (FAAH [5]; [10]): 0.240±0.065 SUV | SUV±standard deviation, Thalamus (FAAH [5]; [10]): 0.238±0.058 SUV | increase in signal in the blood on blocking (FAAH [5]; [11]): 12 fold | reduction of signal in the liver on blocking (FAAH [5]; [11]): 74% | SUV±standard deviation, Bone (FAAH [5]; [12]): 0.159±0.001 SUV | SUV±standard deviation, Blood (FAAH [5]; [12]): 0.061±0.009 SUV | SUV±standard deviation, Brain stem (FAAH [5]; [12]): 0.391± 0.040 SUV | SUV±standard deviation, Cerebellum (FAAH [5]; [12]): 0.857±0.144 SUV | SUV±standard deviation, Cortex (FAAH [5]; [12]): 0.789±0.096 SUV | SUV±standard deviation, Hippocampus (FAAH [5]; [12]): 0.770±0.126 SUV | SUV±standard deviation, Hypothalamus (FAAH [5]; [12]): 0.545±0.126 SUV | SUV±standard deviation, Liver (FAAH [5]; [12]): 16.116±4.670 SUV | SUV±standard deviation, Rest of brain (FAAH [5]; [12]): 0.612±0.088 SUV | SUV±standard deviation, Striatum (FAAH [5]; [12]): 0.573±0.081 SUV | SUV±standard deviation, Thalamus (FAAH [5]; [12]): 0.544± 0.063 SUV | specific to non-specific binding ratio, cerebellum (FAAH [5]; [13]): 2.4 | specific to non-specific binding ratio, cortex (FAAH [5]; [13]): 2.6 | specific to non-specific binding ratio, hippocampus (FAAH [5]; [13]): 2.3 | uptake in rat brain (SUV) (FAAH [5]; biodistribution, 90 min, baseline): ~0.8 SUV | defluorination (as determined by bone uptake) (FAAH [5]; rats): minimal | logP7.4 (log P7.4 measurement): 3.14±0.02 and 3.14
